Columns and labels:
Type in all cases: functional
Escherichia coli [1] = assay: Bactericidal activity against Escherichia coli NIHJ JC-2 preincubated for 5 mins before addition of growth medium measured after 40 to 48 hrs
Escherichia coli [2] = assay: Bactericidal activity against Escherichia coli NIHJ JC-2 preincubated for 1 min before addition of growth medium measured after 40 to 48 hrs
Staphylococcus aureus [3] = assay: Antibacterial activity against Staphylococcus aureus 209PJC after 24 hrs
Method in brief: (§1)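 Value is the minimal inhibitory concentration (MIC) against the test organism, read after 24 h of incubation.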

Staphylococcus aureus [4] = assay: Bactericidal activity against methicillin-resistant Staphylococcus aureus 97-115 preincubated for 3 mins before addition of growth medium measured after 40 to 48 hrs
Method in brief: (§2)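 Read-out is the minimal bactericidal concentration (MBC), taken after 1, 3 and 5 min contact of compound with the test organism.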

Pseudomonas aeruginosa [5] = assay: Bactericidal activity against Pseudomonas aeruginosa PAO1 preincubated for 1 min before addition of growth medium measured after 40 to 48 hrs
Escherichia coli [6] = assay: Antibacterial activity against Escherichia coli NIHJ JC-2 after 24 hrs; method in brief: as §1
Staphylococcus aureus [7] = assay: Antibacterial activity against methicillin-resistant Staphylococcus aureus 97-115 after 24 hrs
Method in brief: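 Read-out is the minimal inhibitory concentration (MIC), taken after 24 h incubation with the test organism.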

Staphylococcus aureus [8] = assay: Bactericidal activity against Staphylococcus aureus 209PJC preincubated for 1 min before addition of growth medium measured after 40 to 48 hrs
Pseudomonas aeruginosa [9] = assay: Bactericidal activity against Pseudomonas aeruginosa PAO1 preincubated for 5 mins before addition of growth medium measured after 40 to 48 hrs
Staphylococcus aureus [10] = assay: Bactericidal activity against methicillin-resistant Staphylococcus aureus 97-115 preincubated for 5 mins before addition of growth medium measured after 40 to 48 hrs; method in brief: as §2
Pseudomonas aeruginosa [11] = assay: Antibacterial activity against Pseudomonas aeruginosa PAO1; method in brief: as §1
Staphylococcus aureus [12] = assay: Bactericidal activity against Staphylococcus aureus 209PJC preincubated for 3 mins before addition of growth medium measured after 40 to 48 hrs
Staphylococcus aureus [13] = assay: Bactericidal activity against Staphylococcus aureus 209PJC preincubated for 5 mins before addition of growth medium measured after 40 to 48 hrs
Pseudomonas aeruginosa [14] = assay: Bactericidal activity against Pseudomonas aeruginosa PAO1 preincubated for 3 mins before addition of growth medium measured after 40 to 48 hrs
Staphylococcus aureus [15] = assay: Bactericidal activity against methicillin-resistant Staphylococcus aureus 97-115 preincubated for 1 min before addition of growth medium measured after 40 to 48 hrs; method in brief: as §2
Escherichia coli [16] = assay: Bactericidal activity against Escherichia coli NIHJ JC-2 preincubated for 3 mins before addition of growth medium measured after 40 to 48 hrs

Row | Structure (SMILES) | MBC (Escherichia coli [1]) [µg/mL] | MBC (Escherichia coli [2]) [µg/mL] | MIC (Staphylococcus aureus [3]) [µg/mL] | MBC (Staphylococcus aureus [4]) [µg/mL] | MBC (Pseudomonas aeruginosa [5]) [µg/mL] | MIC (Escherichia coli [6]) [µg/mL] | MIC (Staphylococcus aureus [7]) [µg/mL] | MBC (Staphylococcus aureus [8]) [µg/mL] | MBC (Pseudomonas aeruginosa [9]) [µg/mL] | MBC (Staphylococcus aureus [10]) [µg/mL] | MIC (Pseudomonas aeruginosa [11]) [µg/mL] | MBC (Staphylococcus aureus [12]) [µg/mL] | MBC (Staphylococcus aureus [13]) [µg/mL] | MBC (Pseudomonas aeruginosa [14]) [µg/mL] | MBC (Staphylococcus aureus [15]) [µg/mL] | MBC (Escherichia coli [16]) [µg/mL]
1 | CC(=O)O.CCCCCCCCNC1=NC(C)(C)NC(NCCc2ccccc2)=N1 | 3.1 | 6.3 | 0.8 | > 100 | 6.3 | 25 | 1.6 | 50 | 3.1 | > 100 | 25 | 12.5 | 12.5 | 6.3 | > 100 | 3.1
2 | CC(=O)O.CCCCCCCCCCNC1=NC(C)(C)NC(Nc2ccccc2)=N1 |  |  | 0.4 |  |  | 12.5 | 0.4 |  |  |  | 100 |  |  |  |  | 
3 | CC(=O)O.CCCCCCCCNC1=NC(C)(C)NC(NCc2ccccc2)=N1 | 6.3 | 12.5 | 0.8 | 50 | 25 | 12.5 | 1.6 | 25 | 12.5 | 50 | 25 | 12.5 | 6.3 | 12.5 | > 50 | 6.3
4 | CC(=O)O.CCCCCCCCCCNC1=NC(C)(C)NC(NCc2ccc(C)cc2)=N1 |  |  | 0.8 |  |  | 100 | 0.8 |  |  |  | 100 |  |  |  |  | 
5 | CCCCCCCCCNC1=NC(C)(C)NC(NCc2ccc(OC)cc2)=N1.CS(=O)(=O)O | 3.1 | 12.5 | 0.8 | > 100 | 25 | 25 | 1.6 | 6.3 | 12.5 | > 100 | 50 | 6.3 | 3.1 | 12.5 | > 100 | 6.3
6 | CC(=O)O.CCCCCCCCCNC1=NC(C)(C)NC(NCc2ccccc2)=N1 | 3.1 | 6.3 | 0.8 | 6.3 | 6.3 | 12.5 | 1.6 | 12.5 | 3.1 | 6.3 | 12.5 | 6.3 | 6.3 | 3.1 | 12.5 | 6.3
7 | CC(=O)O.CCCCCCCCCCNC1=NC(C)(C)NC(NCCc2ccccc2)=N1 | 12.5 | 12.5 | 0.8 | > 50 | 25 | 25 | 0.8 | 50 | 12.5 | > 50 | 25 | 12.5 | 12.5 | 12.5 | > 50 | 12.5
8 | CC(=O)O.CCCCCCCNC1=NC(C)(C)NC(NCc2ccc(C)cc2)=N1 | 12.5 | 25 | 0.8 | 50 | 25 | 25 | 1.6 | 25 | 12.5 | 50 | 50 | 12.5 | 12.5 | 12.5 | 50 | 12.5
9 | CC(=O)O.CCCCCCCCCCCNC1=NC(C)(C)NC(NCc2ccc(OC)cc2)=N1 |  |  | 0.4 |  |  | 100 | 0.8 |  |  |  | 100 |  |  |  |  | 
10 | CC(=O)O.CCCCCCCCCNC1=NC(C)(C)NC(NCCc2ccccc2)=N1 | 3.1 | 12.5 | 0.4 | 12.5 | 12.5 | 12.5 | 0.8 | 25 | 1.6 | 6.3 | 12.5 | 12.5 | 6.3 | 3.1 | 25 | 3.1

From ChEMBL document CHEMBL1143313, “Synthesis of novel 4,6-di(substituted)amino-1,2-dihydro-1,3,5-triazine derivatives as topical antiseptic agents” (2009)
